# Rows were chosen to be rich in hits. Some 4.9% of all compounds tested hit in one or more screens of this group.
# CHT allo act: human CHT allosteric activation; CHT-expressing cells, membrane potential dye, choline EC20; stronger effect = higher value; LV-AA mutant CHT in HEK293 cells; B-score at 10 µM; 310,000 compounds, 0.49% hits; AID 488977;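 active = initial fluorescence not abnormally high and integrated response B-score, plate-corrected, over 3 SD above library mean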
# Target sequence (Q9GZV3 whole entry, looked up): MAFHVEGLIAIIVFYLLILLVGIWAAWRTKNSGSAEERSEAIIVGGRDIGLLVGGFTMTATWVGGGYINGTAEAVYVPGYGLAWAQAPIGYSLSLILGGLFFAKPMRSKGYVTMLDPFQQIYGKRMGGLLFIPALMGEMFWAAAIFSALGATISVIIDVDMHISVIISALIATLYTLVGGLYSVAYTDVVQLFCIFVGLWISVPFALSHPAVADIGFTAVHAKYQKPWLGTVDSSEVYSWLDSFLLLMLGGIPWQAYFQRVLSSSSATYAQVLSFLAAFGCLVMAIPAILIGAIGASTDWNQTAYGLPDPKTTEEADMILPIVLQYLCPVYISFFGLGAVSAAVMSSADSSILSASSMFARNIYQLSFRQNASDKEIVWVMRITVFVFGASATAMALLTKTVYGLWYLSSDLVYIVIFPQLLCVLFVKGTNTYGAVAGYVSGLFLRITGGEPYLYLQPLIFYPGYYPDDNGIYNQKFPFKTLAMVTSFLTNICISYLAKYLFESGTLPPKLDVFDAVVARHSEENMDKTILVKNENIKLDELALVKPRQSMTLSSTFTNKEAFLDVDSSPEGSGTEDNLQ
# HSF-1 act: increases HSF-1 driven luciferase reporter signal; AID 504408; activation, % at 9 µM; NIH3T3-HGL HSF-1 luciferase reporter, MG132, 8 h; 100% = twice DMSO control signal; 300,000 compounds, 1.7% hits;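 active = mean replicate activation of at least 50% with a set share of replicates each reaching 50%; inconclusive = only one of those two conditions met; inactive = mean below 50% and too few replicates reaching it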;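 note: 0% = median of the neutral control wells and 100% = twice that signal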
# Lipid droplet: modulators of hepatic lipid droplet formation | 240,000 compounds, 0.4% hits | AML12 mouse hepatocytes, oleate lipid droplets, BODIPY imaging | inhibition, % at 6.5 µM;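 active = lipid droplet intensity inhibited by at least 50%, with more than 500 cells counted; inconclusive = wells with under 300 cells, treated as cytotoxic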
#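 Material: mouse AML12 hepatocyte cell line, fixed after treatment; Timing: compound with oleate, overnight; Technique: high-content imaging of BODIPY-stained droplets and DAPI nuclei; Probe or stimulus: oleate, 100 µM final; Dosing: compound at 6.5 µM only.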
# HSF1 inh: HSF1 inhibition | NIH3T3-HGL HSE-luciferase, MG132-induced, luminescence 8 h; stronger effect = lower value | activity change, negative = inhibition, % at 7.5 µM (by protocol) | 300,000 compounds, 0.77% hits;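 active = more than half of replicate wells show activity change below -50%, luminescence cut by over half; inconclusive = some wells, but at most half, below -50%; inactive = no replicate well below -50%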;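 note: luciferase reports HSF-1 transcriptional activity via heat shock element; 0% = median of DMSO wells and -100% = zero luminescence signal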
# CHT inh: human CHT choline transport inhibition; Q9GZV3; CHT-expressing cells, membrane potential dye, choline response; stronger effect = lower value; B-score at 10 µM; 310,000 compounds, 0.86% hits;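 active = B-score over 3 SD under the library average, and starting fluorescence ratio not unusually high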;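 note: choline stimulus applied at its EC90 after an EC20 pre-addition; B-score computed on integrated fluorescence ratio after choline addition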
# PHOSPHO1 block: inhibitors of human PHOSPHO1 phosphatase | recombinant PHOSPHO1, absorbance phosphatase assay | Q8TCT1 | 290,000 compounds, 1.1% hits | inhibition, % at 13.3 µM; in the data active = inhibition above about 60%
# * hit, by the source's call; i = inactive; ? = inconclusive; . = not tested or not shown.
SMILES,CHT allo act,HSF-1 act,Lipid droplet,HSF1 inh,CHT inh,PHOSPHO1 block
CCc1nn(CCCC(=O)N2CCN(c3cccc(C)c3C)CC2)c(=O)c2cc3occc3n12,i,6.1,-24.7,1.3,i,44.5
O=C(NCCc1ccccn1)c1ccc(OC2CCN(CCc3ccccc3)CC2)cc1,i,-7.2,1.6,-0.1,i,36.0
O=Cc1ccc(-c2cccc(C(=O)O)c2)o1,i,-16.7,20.2,6.9,i,31.7
CCC(CC)NC(=O)c1ccc(NS(=O)(=O)c2ccc3[nH]c(=O)[nH]c3c2)cc1,i,16.5,-2.4,-3.9,i,4.5
Oc1ccc2ccccc2c1CNc1cnc2ccccc2c1,i,45.1,4.6,24.4,i,106.3*
CCc1nnc(NC(=O)C2CCCN2S(=O)(=O)c2ccc(C)cc2)s1 (stereo not given),i,-25.0,21.1,-5.6,i,10.6
C(=N\NC1=Nc2cccc3cccc1c23)/c1ccccn1,.,-72.6,4.4,-71.3*,.,-2.1
CC(C)CNC(=S)NNC(=O)c1ccc(OC(F)F)cc1,i,8.1,.,11.5,i,93.8*
Cc1ccc(S(=O)(=O)NCc2ccc(C(=O)N3CCN(c4ccc([N+](=O)[O-])cc4)CC3)cc2)cc1,i,-7.8,-0.7,-4.5,i,-59.7
Cc1ccc(-c2c3c([nH]c(=S)c2C#N)CCCC3)o1,i,-12.1,.,-8.1,i,83.5*
COCC(C)n1c(C)cc(C(=O)CSc2nnc(N)s2)c1C (stereo not given),i,-17.8,9.6,-13.9,i,99.2*
CCCC(=O)Nc1nc(C)c(-c2csc(Nc3cc(OC)ccc3OC)n2)s1,i,0.1,.,3.3,i,88.9*
COc1ccc(C2Nc3ccccc3C(=O)N2NS(=O)(=O)c2ccc(C)cc2)cc1OC (stereo not given),i,-1.4,-8.3,-0.9,i,32.0
O=S(=O)(Nc1cccc(S(=O)(=O)N2CCOCC2)c1)c1ccc(Cl)s1,i,-0.9,3.8,-2.7,i,-19.1
CCOC(=O)C[n+]1c(C)sc2ccc(OC)cc21,i,-3.5,.,-2.6,i,92.2*
COc1ccc(C(CC(=O)N2CCN(c3ccccc3)CC2)c2c(OC)cc(OC)c3ccc(=O)oc23)cc1 (stereo not given),i,-0.6,-2.4,8.6,i,17.7
Cc1ccc(OCC(=O)Nc2nnc(S(=O)(=O)N3CCCCC3)s2)cc1,i,8.6,21.1,-0.3,i,21.8
CCOC(=O)CC(=O)CSc1nnc(Cn2c(=O)sc3ccccc32)n1C,i,27.0,.,3.4,i,71.1*
CCOc1ccccc1N1CCN(CC(=O)NC(C)c2ccccc2)CC1 (stereo not given),i,-66.7,13.9,-60.7*,i,24.1
CCCCC(=O)OCC(=O)c1[nH]c(C)c(C(=O)OCC)c1C,i,76.1*,-11.3,36.5,i,10.7
Cc1ccc(C2C(C#N)=C(N)SC(N)=C2C#N)o1,i,-2.8,.,3.9,i,101.9*
N#Cc1cc([N+](=O)[O-])ccc1Oc1ccc(-c2nnco2)cc1,i,-13.8,-20.0,-4.2,i,43.0
COc1ccc(-c2n[nH]c(=S)n2Cc2ccco2)cc1,i,0.6,3.8,11.6,i,101.6*
CCn1c(SCC(=O)N2CCN(c3ccc(F)cc3)CC2)nc2ccccc2c1=O,i,35.4,-16.6,7.7,i,-31.2
COc1ccc(-c2cn3cc(C)ccc3n2)cc1F,i,59.2*,4.8,23.9,i,23.4
SMILES,CHT allo act,HSF-1 act,Lipid droplet,HSF1 inh,CHT inh,PHOSPHO1 block
O=C(CSc1ccc2nnc(-c3cccc(F)c3)n2n1)NCc1ccco1,i,0.1,.,-1.3,i,64.6*
COc1ccc(C2CC(=O)N3CN(c4ccccc4F)CSC3=C2C#N)cc1OC (stereo not given),i,-0.7,.,-4.2,i,90.4*
CCOC(=O)N=Nc1c2ccccc2c2nc3no[nH]c3nc12,.,-95.1,-17.3,-95.0*,.,-91.0
CC(C)Oc1ccc(N2C(=O)c3ccccc3C2=O)cc1,i,58.0*,22.0,8.1,i,-15.7
CS(=O)(=O)c1nc(-c2ccccc2)cc(-c2ccccc2)c1C#N,i,166.7*,.,159.4,i,38.2
O=C(NC(=S)Nc1ccc2oc(=O)ccc2c1)c1cc2ccccc2o1,i,-85.5,-26.4,-84.0*,i,22.6
Cc1nc2c3cc(Cl)ccc3n(CCN3CCCCC3)c2s1,i,59.7*,-1.7,16.9,i,16.8
O=C(/C=C/c1ccc(-c2ccccc2)o1)c1ccccc1,i,72.1*,-1.1,41.6,i,-11.0
Cc1cccc(N=c2oc3cc(O)ccc3cc2C(N)=O)c1,i,58.4*,.,22.6,i,9.1
CCc1cccc(NC(=S)N(CCCOC(C)C)C2CCN(C(C)=O)CC2)c1,i,5.5,-18.2,-3.7,i,33.0
CO/N=C(/CNC(=O)c1ccc(F)cc1)c1ccc(Cl)cc1,i,-3.3,.,3.1,i,28.4
CCOc1ccc(C2C3=C(CCCC3=O)Nc3ccc4ncccc4c32)cc1 (stereo not given),i,67.8*,0.6,32.6,i,9.0
C=CCOc1ccc(CN(C)CC(=O)N(CC(C)C)c2c(N)n(CC(C)C)c(=O)[nH]c2=O)cc1,i,4.0,4.6,-11.8,i,37.3
COCCn1c(SCC(=O)NC2CCCCC2)nc2c(c1=O)SCC2,i,57.9*,7.0,22.8,i,-2.5
CCOc1ccc(-c2csc(N)c2C(=O)OC)cc1,i,15.1,-16.7,-2.9,i,61.5*
COCCNC(=O)CN1CCC(n2c(C)nc3cc(C(F)(F)F)ccc32)CC1,i,-8.5,7.9,0.4,i,-7.4
CCOC(=O)C1=C(CSc2nc(CC)c(C)cc2C#N)OC(N)=C(C#N)C1c1ccccc1 (stereo not given),i,3.1,12.4,7.6,i,89.0*
CC1Sc2ccc(C(=O)OCc3ccccc3Cl)cc2NC1=O (stereo not given),i,12.6,.,6.2,i,.
CN(C)c1ccnc(NCc2ccccc2)c1C#N,i,11.2,.,4.4,i,22.6
COc1cccc(COC(=O)c2ccc3c(c2)NC(=O)C(C)S3)c1OC (stereo not given),i,-81.8,.,-77.5*,i,.
O=C(Nc1ccccc1Cl)NC1(C(=O)NCc2ccncc2)CCCCC1,i,4.0,-12.4,-0.1,i,31.9
O=C(COc1ccc(F)c(Cl)c1)c1ccc[nH]1,i,93.4*,.,62.7,i,16.3
Cc1cc2ncn(-c3ncnc4sc(C)c(C)c34)c2cc1C,i,10.9,.,0.0,i,-10.0
